Data published in ChEMBL document CHEMBL1131070, “Synthesis and antiallergic activity of dimethyl-2-(phenylcarbamoyl)ethylsulfonium p-toluenesulfonate derivatives” (J Med Chem, 1998).

Legend:
Rattus norvegicus [1] = experiment: Inhibition of homologous Passive Cutaneous Anaphylaxis in rat, following 20 mg/kg i.p. administration.; type: functional; conditions: po, in the assay text read “p.o.” for “i.p.”
Summary of the method: (§1)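 Rat anti-DNP-As serum (raised with DNP-coupled ascaris plus killed Bordetella pertussis; titer about 1:256 by 48-h PCA) diluted 20-fold in 0.9% saline, given intradermally as 0.1 mL at three shaved-back sites of normal rats, with saline on the other side. After 48 h, 1.0 mL of 0.25% Evans blue containing 2.0 mg of antigen given iv. Read-out is % inhibition ± SD.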

Rattus norvegicus [2] = experiment: Inhibition of the homologous passive cutaneous anaphylaxis (PCA) in rat, administered at a dose of 50 mg/kg intraperitoneally; type: functional; conditions: ip, route intraperitoneal; summary of the method: as §1
[3] = Lethal dose (LD50) determined in male ddY mice; type: toxicity; conditions: mouse, in vivo
Summary of the method: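 Acute toxicity by the up-down method, five animals per determination, with LD50 reported in mg/kg.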

Rattus norvegicus [4] = experiment: Inhibitory activity against the homologous Passive Cutaneous Anaphylaxis (PCA) in rat, administered at a dose of 50 mg/kg perorally; type: functional; conditions: route oral; summary of the method: as §1
Rattus norvegicus [5] = experiment: Inhibitory activity against the homologous Passive Cutaneous Anaphylaxis (PCA) in rat, administered at a dose of 20 mg/kg perorally; type: functional; conditions: route oral; summary of the method: as §1
Rattus norvegicus [6] = experiment: Inhibitory activity against the homologous Passive Cutaneous Anaphylaxis (PCA) in rat, administered at a dose of 100 mg/kg intraperitoneally; type: functional; conditions: ip, route intraperitoneal; summary of the method: as §1

| Structure (SMILES) | inhibition in vivo at 20 mg/kg (Rattus norvegicus [1]) [%] | inhibition in vivo at 50 mg/kg (Rattus norvegicus [2]) [%] | other results |
| --- | --- | --- | --- |
| CCCOCC(O)COc1ccc(NC(=O)CC[S+](C)C)cc1 (centres undefined) | 16.3 | 13.8 | – |
| COCC(O)COc1ccc(NC(=O)CC[S+](C)C)cc1 (centres undefined) | 17.7 | 24.8 | – |
| C[S+](C)CCC(=O)Nc1ccc(OCC(O)CO)cc1.Cc1ccc(S(=O)(=O)[O-])cc1 (centres undefined) | 38.7 | 34.9 | LD50 [3]: 1040 mg/kg; inhibition in vivo at 50 mg/kg (Rattus norvegicus [4]): 18.6%; inhibition in vivo at 20 mg/kg (Rattus norvegicus [5]): 1.4% |
| CCOCC(COc1cccc(NC(=O)CC[S+](C)C)c1)OC(C)=O (centres undefined) | 18.2 | 17.7 | – |
| CCOCC(COc1ccc(NC(=O)CC[S+](C)C)cc1)OC(C)=O (centres undefined) | 35.1 | 30.2 | – |
| C[S+](C)CCC(=O)Nc1ccc(OCC(O)COC2CCCCC2)cc1 (centres undefined) | 10.2 | -7.4 | – |
| C[S+](C)CCC(=O)Nc1ccc(CC(=O)O)cc1 | 14.9 | 25.5 | – |
| C[S+](C)CCC(=O)Nc1ccc(O)cc1 | 21.9 | 9.7 | – |
| Cc1ccc(NC(=O)CC[S+](C)C)cc1 | 18.9 | 22 | – |
| C[S+](C)CCC(=O)Nc1ccc(OCC(O)COc2ccccc2)cc1 (centres undefined) | 14.4 | 4.6 | – |
| C[S+](C)CCC(N)=O | – | 2.4 | inhibition in vivo at 100 mg/kg (Rattus norvegicus [6]): 13.7% |
| CCCOc1ccc(NC(=O)CC[S+](C)C)cc1.Cc1ccc(S(=O)(=O)[O-])cc1 | 13.8 | 29.8 | LD50 [3]: 97 mg/kg |
| CCOCC(COc1ccc(NC(=O)CC[S+](C)C)cc1)OCC (centres undefined) | 0.1 | 5.1 | – |
| C[S+](C)CCC(=O)Nc1ccc(Cl)cc1 | -0.2 | 0.3 | – |
| C[S+](C)CCC(=O)Nc1ccc(F)cc1 | 4 | 1.2 | – |
| C[S+](C)CCC(=O)Nc1ccc(OCCCO)cc1.Cc1ccc(S(=O)(=O)[O-])cc1 | – | – | LD50 [3]: 324 mg/kg |
| CCCCOCC(O)COc1ccc(NC(=O)CC[S+](C)C)cc1 (centres undefined) | 7.9 | 4.4 | – |
| CC(O)COc1ccc(NC(=O)CC[S+](C)C)cc1.Cc1ccc(S(=O)(=O)[O-])cc1 (centres undefined) | – | – | LD50 [3]: 495 mg/kg |
| C[S+](C)CCC(=O)NC1CCCCC1 | – | 9 | inhibition in vivo at 100 mg/kg (Rattus norvegicus [6]): 17% |
| CC(=O)c1ccc(NC(=O)CC[S+](C)C)cc1 | 9 | 25.1 | – |
| COc1ccc(NC(=O)CC[S+](C)C)cc1 | -4.4 | 17.4 | – |
| C[S+](C)CCC(=O)Nc1ccccc1 | – | -8.3 | inhibition in vivo at 100 mg/kg (Rattus norvegicus [6]): 27.1% |
| CCOCC(COc1ccccc1NC(=O)CC[S+](C)C)OC(C)=O (centres undefined) | -2 | 20 | – |
| C[S+](C)CCC(=O)Nc1ccc(C(F)(F)F)cc1 | -7.8 | -10.3 | – |
| COCC(COc1ccc(NC(=O)CC[S+](C)C)cc1)OC (centres undefined) | 17.9 | 10.5 | – |
| CCOCC(O)COc1ccc(NC(=O)CC[S+](C)C)cc1 (centres undefined) [SUPLATAST TOSILATE] | 28.9 | 35.5 | – |
